According to ChEMBL document CHEMBL4715796, “Discovery of Chromane Containing Hepatitis C Virus (HCV) NS5A Inhibitors with Improved Potency against Resistance-Associated Variants” (J Med Chem, 2016):
Residue numbers refer to the chain shown, from its start.

Assays:
[1] = Selectivity ratio of EC90 for inhibition of NS5A in Hepatitis C virus subtype 3a infected in human HuH7 cells assessed as reduction in viral to EC90 for inhibition of NS5A in Hepatitis C virus subtype 1a; format: cell-based
[2] = Selectivity ratio of EC90 for inhibition of NS5A in Hepatitis C virus subtype 2b infected in human HuH7 cells assessed as reduction in viral to EC90 for inhibition of NS5A in Hepatitis C virus subtype 1a; format: cell-based
[3] = Selectivity ratio of EC90 for inhibition of NS5A in Hepatitis C virus subtype 1b infected in human HuH7 cells assessed as reduction in viral to EC90 for inhibition of NS5A in Hepatitis C virus subtype 1a; format: cell-based
In short: (§1)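 Fold shift calculated against the GT1a EC90, using EC90 values from the luciferase replicon assay in Huh7-derived cells.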

[4] = tested on: Nonstructural protein 5A (Hepatitis C virus), Q5L478 [UNDEFINED MUTATION]; experiment: Inhibition of NS5A L31V mutant in Hepatitis C virus subtype 1b
In short: (§2)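 NS5A resistance variants engineered into GT1a-H77 or GT1b-Con1 replicons. Each variant replicon is transfected transiently by electroporation into a Huh7-derived cell line. Percent inhibition is taken from the drop in luciferase signal at each compound concentration, and EC90 is calculated from these. Values are means of at least two experiments.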

[5] = tested on: T1, Nonstructural protein 5A (Hepatitis C virus), Q5L478 [Y93N]; experiment: Inhibition of NS5A Y93N mutant in Hepatitis C virus subtype 1a; in short: as §2
T1 sequence (whole entry): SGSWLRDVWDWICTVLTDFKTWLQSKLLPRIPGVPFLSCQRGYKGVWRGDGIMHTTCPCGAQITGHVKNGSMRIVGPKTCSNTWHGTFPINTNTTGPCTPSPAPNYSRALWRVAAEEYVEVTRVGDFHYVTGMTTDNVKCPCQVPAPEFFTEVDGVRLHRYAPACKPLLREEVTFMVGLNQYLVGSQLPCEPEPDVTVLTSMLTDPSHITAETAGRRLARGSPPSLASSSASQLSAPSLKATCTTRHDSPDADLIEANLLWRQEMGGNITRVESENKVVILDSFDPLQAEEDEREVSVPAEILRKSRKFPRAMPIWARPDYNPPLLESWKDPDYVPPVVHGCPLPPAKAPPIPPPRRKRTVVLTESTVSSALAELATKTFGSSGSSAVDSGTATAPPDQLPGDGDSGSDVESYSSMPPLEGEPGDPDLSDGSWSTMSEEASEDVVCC

[6] = tested on: T2, Nonstructural protein 5A (Hepatitis C virus), Q5L478 [Y93H]; experiment: Inhibition of NS5A Y93H mutant in Hepatitis C virus subtype 1b; in short: as §2
T2 sequence (whole entry): T1 sequence (whole entry) with N93H

[7] = tested on: Nonstructural protein 5A (Hepatitis C virus), Q5L478 [UNDEFINED MUTATION]; experiment: Inhibition of NS5A Q30R mutant in Hepatitis C virus subtype 1a; in short: as §2
[8] = tested on: Hepatitis C virus subtype 1a; experiment: Inhibition of NS5A Q30D mutant in Hepatitis C virus subtype 1a; in short: as §2
[9] = Oral bioavailability in male Wistar Han rat at 10 mg/kg post overnight fasting measured upto 24 hrs by LC-MS/MS analysis; format: ADME, organism-based; settings: in vivo
In short: (§3)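 Overnight-fasted male Wistar Han rats or Beagle dogs, two animals per group, 24 h study. IV in 60% PEG200 (rat 2 mg/kg, dog 1 mg/kg). PO in 10% Tween (rat 10 mg/kg, dog 5 mg/kg). Blood sampled up to 24 h, plasma separated by centrifugation, and drug measured by LC/MS. MRT reported for the IV route.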

[10] = Drug concentration in male Wistar Han rat at 10 mg/kg, po measured after 24 hrs by LC/MS analysis; format: ADME, organism-based; settings: in vivo, read-out: Drug uptake; in short: as §3
[11] = Cmax in male Wistar Han rats at 10 mg/kg, po administered post overnight fasting measured upto 24 hrs by LC-MS/MS analysis; format: ADME, organism-based; set-up: route oral, dose 10 mg/kg, time <=24; settings: rat, in vivo; in short: as §3
[12] = AUC in male Wistar Han rats at 10 mg/kg, po administered post overnight fasting measured upto 24 hrs by LC-MS/MS analysis; format: ADME, organism-based; set-up: route oral, dose 10 mg/kg, time <=24; settings: rat, in vivo; in short: as §3
[13] = Clearance in male Wistar Han rats at 2 mg/kg, iv administered post overnight fasting measured upto 24 hrs by LC-MS/MS analysis; format: ADME, organism-based; settings: rat, in vivo; in short: as §3
[14] = Half-life in male Wistar Han rats at 2 mg/kg, iv administered post overnight fasting measured upto 24 hrs by LC-MS/MS analysis; format: ADME, organism-based; settings: rat, in vivo; in short: as §3
[15] = tested on: Nonstructural protein 5A (Hepatitis C virus), Q5L478 [UNDEFINED MUTATION]; experiment: Inhibition of NS5A L31V mutant in Hepatitis C virus subtype 1a infected in human HuH7 cells assessed as reduction in viral replication by luciferase reporter gene assay; format: cell-based; settings: Huh-7; in short: as §2
[16] = tested on: T2, Nonstructural protein 5A (Hepatitis C virus), Q5L478 [Y93H]; experiment: Inhibition of NS5A Y93H mutant in Hepatitis C virus subtype 1a infected in human HuH7 cells assessed as reduction in viral replication by luciferase reporter gene assay; format: cell-based; settings: Huh-7; in short: as §2
Huh-7 [17] = experiment: Inhibition of NS5A in Hepatitis C virus subtype 4a infected in human HuH7 cells assessed as reduction in viral replication by luciferase reporter gene assay; format: cell-based
In short: (§4)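 Transient replicon assay with GT1a-H77, GT1b-Con1 or chimeric replicons, electroporated into a Huh7-derived cell line. Percent inhibition of replication, read as a drop in luciferase signal, was calculated at each concentration to give EC90. Values are means of at least two experiments.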

Huh-7 [18] = experiment: Inhibition of NS5A in Hepatitis C virus subtype 3a infected in human HuH7 cells assessed as reduction in viral replication by luciferase reporter gene assay; format: cell-based; in short: as §4
Huh-7 [19] = experiment: Inhibition of NS5A in Hepatitis C virus subtype 2b infected in human HuH7 cells assessed as reduction in viral replication by luciferase reporter gene assay; format: cell-based; in short: as §4
Huh-7 [20] = experiment: Inhibition of NS5A in Hepatitis C virus subtype 1b infected in human HuH7 cells assessed as reduction in viral replication by luciferase reporter gene assay; format: cell-based; in short: as §4
Huh-7 [21] = experiment: Inhibition of NS5A in Hepatitis C virus subtype 1a infected in human HuH7 cells assessed as reduction in viral replication by luciferase reporter gene assay; format: cell-based; in short: as §4
[22] = Selectivity ratio of EC90 for inhibition of NS5A L31V mutant in Hepatitis C virus subtype 1b to EC90 for Selectivity ratio of EC90 for inhibition of NS5A in Hepatitis C virus subtype 1a
In short: (§5)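 Fold shift is calculated against the GT1a EC90. The variant EC90 comes from a transient replicon assay: the NS5A variant is introduced into a GT1a-H77 or GT1b-Con1 replicon and electroporated into Huh7-derived cells. The read-out is reduced luciferase signal. EC90s are means of at least two experiments.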

[23] = Selectivity ratio of EC90 for inhibition of NS5A Y93H mutant in Hepatitis C virus subtype 1b to EC90 for Selectivity ratio of EC90 for inhibition of NS5A in Hepatitis C virus subtype 1a; in short: as §5
[24] = tested on: Hepatitis C virus subtype 1a; experiment: Selectivity ratio of EC90 for inhibition of NS5A Y93N mutant in Hepatitis C virus subtype 1a to EC90 for Selectivity ratio of EC90 for inhibition of NS5A in Hepatitis C virus subtype 1a; in short: as §5
[25] = tested on: Hepatitis C virus subtype 1a; experiment: Selectivity ratio of EC90 for inhibition of NS5A Q30D mutant in Hepatitis C virus subtype 1a to EC90 for Selectivity ratio of EC90 for inhibition of NS5A in Hepatitis C virus subtype 1a; in short: as §5
[26] = tested on: Hepatitis C virus subtype 1a; experiment: Selectivity ratio of EC90 for inhibition of NS5A Q30R mutant in Hepatitis C virus subtype 1a to EC90 for Selectivity ratio of EC90 for inhibition of NS5A in Hepatitis C virus subtype 1a; in short: as §5
[27] = Selectivity ratio of EC90 for inhibition of NS5A L31V mutant in Hepatitis C virus subtype 1a infected in human HuH7 cells assessed as reduction in viral to EC90 for inhibition of NS5A in Hepatitis C virus subtype 1a; format: cell-based; in short: as §5
[28] = Selectivity ratio of EC90 for inhibition of NS5A Y93H mutant in Hepatitis C virus subtype 1a infected in human HuH7 cells assessed as reduction in viral to EC90 for inhibition of NS5A in Hepatitis C virus subtype 1a; format: cell-based; in short: as §5
[29] = Selectivity ratio of EC90 for inhibition of NS5A in Hepatitis C virus subtype 4a infected in human HuH7 cells assessed as reduction in viral to EC90 for inhibition of NS5A in Hepatitis C virus subtype 1a; format: cell-based; in short: as §1
[30] = tested on: Hepatitis C virus subtype 1a; experiment: Selectivity ratio of EC90 for inhibition of NS5A R155K V36 mutant in Hepatitis C virus subtype 1a to EC90 for Selectivity ratio of EC90 for inhibition of NS5A in Hepatitis C virus subtype 1a
[31] = tested on: Hepatitis C virus subtype 1a; experiment: Selectivity ratio of EC90 for inhibition of NS5A R155K mutant in Hepatitis C virus subtype 1a to EC90 for Selectivity ratio of EC90 for inhibition of NS5A in Hepatitis C virus subtype 1a
[32] = tested on: Hepatitis C virus subtype 1b; experiment: Inhibition of NS3 D168Y mutant in Hepatitis C virus subtype 1b
[33] = tested on: Hepatitis C virus subtype 1a; experiment: Inhibition of NS3 R155K mutant in Hepatitis C virus subtype 1a
[34] = tested on: Hepatitis C virus subtype 1a; experiment: Inhibition of NS3 R155K/V36M mutant in Hepatitis C virus subtype 1a
[35] = Selectivity ratio of EC90 for inhibition of NS3 D168Y mutant in Hepatitis C virus subtype 1b to EC90 for Selectivity ratio of EC90 for inhibition of NS5A in Hepatitis C virus subtype 1a
[36] = Cytotoxicity against human HuH7 cells assessed as reduction in cell viability measured after 72 hrs by Hoechst/Alexa fluor 488 staining based Edu plus cell counting analysis; set-up: species or system Huh-7
In short: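 Huh7 cells were seeded at 1,200 per well and treated with a 20-point twofold compound dilution series for 72 h, with EdU added for the last 18-20 h. Cells were then fixed and permeabilized, nuclei stained with Hoechst, and EdU labelled with Alexa Fluor 488 by click reaction. Plates were scanned with 405 nm (420-500 nm) and 488 nm (500-530 nm) detection, giving CC50.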

Structure (SMILES)	Selectivity ratio [1]	Selectivity ratio [2]	Selectivity ratio [3]	EC90 [4] [nM]	EC90 [5] [nM]	EC90 [6] [nM]	EC90 [7] [nM]	EC90 [8] [nM]	EC90 [15] [nM]	EC90 (Huh-7 [17]) [nM]	EC90 (Huh-7 [18]) [nM]	EC90 (Huh-7 [19]) [nM]	EC90 (Huh-7 [20]) [nM]	EC90 (Huh-7 [21]) [nM]	Selectivity ratio [22]	Selectivity ratio [23]	Selectivity ratio [24]	Selectivity ratio [25]	Selectivity ratio [26]	Selectivity ratio [27]	also measured
COC(=O)N[C@H](C(=O)N1CCC[C@H]1c1ncc(-c2cc(F)c3c(c2)OC(c2ccc4c(c2)OCCC42CC2)n2c-3cc3cc(-c4cnc([C@@H]5CCCN5C(=O)[C@@H](NC(=O)OC)C(C)C)[nH]4)ccc32)[nH]1)C(C)C.O=C(O)C(F)(F)F.O=C(O)C(F)(F)F (stereo partly drawn)	2	40	1	0.005	0.9	0.02	0.03	1.2	0.006	0.006	0.01	0.2	0.004	0.003	2	7	300	400	10	1	bioavailability [9]: 2%; concentration at 24 h [10]: 1 nM; Cmax [11]: 29 nM; AUC at 24 h [12]: 0.24 µM·h; clearance [13]: 15 mL/min/kg; half-life [14]: 8.5 h; EC90 [16]: 0.1 nM; Selectivity ratio [28]: 20; Selectivity ratio [29]: 1
COC(=O)N[C@H](C(=O)N1CCC[C@H]1c1ncc(-c2cc(F)c3c(c2)OC(c2ccc4c(c2)OCCC4)n2c-3cc3cc(-c4cnc([C@@H]5CCCN5C(=O)[C@@H](NC(=O)OC)C(C)C)[nH]4)ccc32)[nH]1)C(C)C (stereo partly drawn) [listing 1 of 2 here]	3	100	1	0.005	0.2	0.07	0.02	0.9	0.02	0.002	0.01	0.3	0.003	0.003	2	23	67	300	7	7	Selectivity ratio [30]: 1; Selectivity ratio [31]: 1; Selectivity ratio [28]: 167; Selectivity ratio [29]: 1; EC90 [32]: 0.002 nM; EC90 [33]: 0.0001 nM; EC90 [34]: 0.001 nM; Selectivity ratio [35]: 1
COC(=O)N[C@H](C(=O)N1CCC[C@H]1c1ncc(-c2cc(F)c3c(c2)OC(c2ccc4c(c2)OCCC4)n2c-3cc3cc(-c4cnc([C@@H]5CCCN5C(=O)[C@@H](NC(=O)OC)C(C)C)[nH]4)ccc32)[nH]1)C(C)C (stereo partly drawn) [listing 2 of 2 here]																					CC50 at 72 h [36]: > 50000 nM
